From ChEMBL document CHEMBL1136963, “Sesterterpenes as tubulin tyrosine ligase inhibitors. First insight of structure-activity relationships and discovery of new lead” (J Med Chem, 2009) come the findings set out here.

Active and inactive are the calls of the source. The rule behind the calls is not given here.

One data set has as its system J774.A1. Description: Cytotoxicity against mouse J774A1 cells up to >100 uM after 24 to 48 hrs by MTT assay. It counts as functional, cell-based.
The next data set concerns MCF7. Description: Cytotoxicity against human MCF7 cells up to >100 uM after 24 to 48 hrs by MTT assay. Format: functional, cell-based. On the technique in general: Formazan colour is commonly taken as a measure of viable cells.
The next data set deals with HEK293. Description: Cytotoxicity against HEK293 cells up to >100 uM after 24 to 48 hrs by MTT assay. Format: functional, cell-based. As to conditions: Homo sapiens.
Another data set addresses T1, Tubulin--tyrosine ligase (Homo sapiens, UniProt Q8NG68).
T1 sequence (Q8NG68 whole entry): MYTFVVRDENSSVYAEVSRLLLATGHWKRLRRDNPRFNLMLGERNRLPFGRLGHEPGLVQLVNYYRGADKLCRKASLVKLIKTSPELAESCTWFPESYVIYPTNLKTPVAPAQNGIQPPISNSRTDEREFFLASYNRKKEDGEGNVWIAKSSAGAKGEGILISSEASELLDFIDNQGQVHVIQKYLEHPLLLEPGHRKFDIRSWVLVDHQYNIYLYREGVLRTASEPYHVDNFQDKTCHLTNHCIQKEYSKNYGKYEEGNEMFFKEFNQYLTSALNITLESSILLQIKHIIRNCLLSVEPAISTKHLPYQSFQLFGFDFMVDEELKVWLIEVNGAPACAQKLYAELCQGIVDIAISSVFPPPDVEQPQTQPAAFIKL
Description: Binding affinity to TTL by surface plasmon resonance. In outline: (§1)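 Biacore SPR. TTL and BSA each amine-coupled (100 µg/mL in 10 mM sodium acetate, pH 5.0) to 8-12 kRU, with an unmodified reference surface. Running buffer 10 mM NaH2PO4, 150 mM NaCl, 0.5% DMSO, pH 7.4. Five-point 2-fold series, typically 0.05-10 µM, in triplicate. 25 °C, 50 µL/min, 60 s association, 200 s dissociation. Double-referenced. KD fitted from at least 10 curves.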
(Surface plasmon resonance follows binding to a sensor surface in real time, without labels.)

The target in another data set is Albumin (Bos taurus, UniProt P02769). The experiment in a line: Binding affinity to bovine serum albumin by surface plasmon resonance. As to conditions: cattle, isolated protein. It counts as ADME. In outline: as §1
Sequence of Albumin (P02769 whole entry): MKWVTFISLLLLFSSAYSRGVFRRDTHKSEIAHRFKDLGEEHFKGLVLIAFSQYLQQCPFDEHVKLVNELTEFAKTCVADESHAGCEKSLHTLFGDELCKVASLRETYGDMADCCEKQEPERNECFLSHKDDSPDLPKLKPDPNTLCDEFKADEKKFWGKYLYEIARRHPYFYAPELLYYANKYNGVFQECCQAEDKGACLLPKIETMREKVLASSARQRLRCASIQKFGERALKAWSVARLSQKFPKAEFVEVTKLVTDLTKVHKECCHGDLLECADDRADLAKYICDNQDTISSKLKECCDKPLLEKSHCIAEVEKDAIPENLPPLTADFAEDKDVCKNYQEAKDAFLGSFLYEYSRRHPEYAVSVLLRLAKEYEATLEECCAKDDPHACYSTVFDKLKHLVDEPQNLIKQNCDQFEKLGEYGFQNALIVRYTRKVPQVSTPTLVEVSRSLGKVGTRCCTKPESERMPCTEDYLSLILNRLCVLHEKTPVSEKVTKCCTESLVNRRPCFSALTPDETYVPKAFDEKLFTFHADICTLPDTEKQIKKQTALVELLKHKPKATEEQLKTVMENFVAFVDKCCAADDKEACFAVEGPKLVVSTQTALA

The term Kd denotes the equilibrium constant for the complex coming apart. A higher Kd goes with a looser complex. Consider `CC1=CC(=O)O[C@@H]1[C@@H](O)/C=C(\C)CC[C@@H]1[C@@]2(C)CCC[C@@](C)(C=O)[C@@H]2[C@@H](O)C[C@@]1(C)O`, for which the result with J774.A1, in the data set with MCF7 and in the data set on HEK293 was inactive. This compound also yielded a Kd at Tubulin--tyrosine ligase of 3000 nM. Besides, on Albumin, the Activity result was “Not Active”.

Take `C=C(CC[C@@H]1[C@@]2(C)CCC[C@@](C)(CO)[C@@H]2[C@@H](O)C[C@@]1(C)O)[C@@H](O)[C@@H](O)C1OC(=O)C=C1C` (stereo in doubt; 23) [listing 1 of 2 here]: the Activity entry at Albumin was “Not Active”.

On to `COC(=O)[C@]1(C)CCC[C@@]2(C)[C@H]1[C@@H](O)C[C@@](C)(O)[C@@H]2CC/C(C)=C/[C@H](O)[C@H]1OC(=O)C=C1C`, for which the result with J774.A1, in the data set on MCF7 and in the data set with HEK293 was inactive. Moreover, on Tubulin--tyrosine ligase, the Kd turned out to be 6200 nM. At Albumin, the Activity result is “Not Active”.

As to `CC1=CC(=O)O[C@@H]1C/C=C(\C)CC[C@@H]1[C@@]2(C)CCC[C@@](C)(CO)[C@@H]2[C@@H](O)C[C@@]1(C)O`, the outcome in the data set with J774.A1, in the data set with MCF7 and with HEK293 was inactive. This compound also returned a Kd at Tubulin--tyrosine ligase of 72 nM. For the same compound, on Albumin, the Activity entry is recorded as “Not Active”.

As to `CCO[C@H]1O[C@H]2C[C@@](C)(O)[C@H](CC/C(C)=C/C[C@H]3OC(=O)C=C3C)[C@@]3(C)CCC[C@]1(C)[C@H]23`, the result in the data set on J774.A1, with MCF7 and in the data set on HEK293 was inactive. The Kd at Tubulin--tyrosine ligase was 73 nM. In addition, at Albumin, the Activity entry is “Not Active”.

As to `CC1=CC(=O)O/C1=C\C=C(/C)CC[C@@H]1[C@@]2(C)CCC[C@@](C)(C=O)[C@@H]2[C@@H](O)C[C@@]1(C)O`, the result with J774.A1, with MCF7 and with HEK293 was inactive. For the same compound, at Tubulin--tyrosine ligase, the Kd amounted to 200 nM. The Activity entry on Albumin is “Not Active”.

Consider `C=C(CC[C@@H]1[C@@]2(C)CCC[C@@](C)(CO)[C@@H]2[C@@H](O)C[C@@]1(C)O)[C@@H](O)[C@@H](O)C1OC(=O)C=C1C` (stereo in doubt; 22), for which the result with J774.A1, in the data set on MCF7 and with HEK293 was inactive.

Consider `C=C1C[C@H](O)[C@@H]2[C@](C)(CCC[C@@]2(C)C=O)[C@H]1CC/C(C)=C/[C@H](O)[C@H]1OC(=O)C=C1C`, for which the outcome in the data set with J774.A1, in the data set on MCF7 and in the data set on HEK293 was inactive. This compound also had a Kd on Tubulin--tyrosine ligase of 3300 nM. For the same compound, at Albumin, the Activity result is “Not Active”.

Turning to `CCO[C@H]1O[C@H]2C[C@@](C)(O)[C@H](CC/C(C)=C/[C@H](O)[C@H]3OC(=O)C=C3C)[C@@]3(C)CCC[C@]1(C)[C@H]23`, the outcome in the data set on J774.A1, in the data set on MCF7 and in the data set on HEK293 was inactive. This compound registered a Kd on Tubulin--tyrosine ligase of 960 nM. Moreover, the Activity result at Albumin is “Not Active”.

As to `C=C(CC[C@@H]1[C@@]2(C)CCC[C@@](C)(C=O)[C@@H]2[C@@H](O)C[C@@]1(C)O)[C@@H](O)[C@@H](O)C1OC(=O)C=C1C` (some centres undefined), the result with J774.A1, with MCF7 and in the data set with HEK293 was inactive. The Activity entry on Albumin was “Not Active”.

As to `CC1=CC(=O)O[C@@H]1C/C=C(\C)CC[C@@H]1[C@@]2(C)CCC[C@@](C)(C=O)[C@@H]2[C@@H](O)C[C@@]1(C)O`, the result in the data set with J774.A1, in the data set with MCF7 and in the data set with HEK293 was inactive. Moreover, binding at Tubulin--tyrosine ligase was characterised by a dissociation constant (Kd) of 810 nM. The Activity result at Albumin is “Not Active”.

`CC1=CC(=O)O[C@@H]1[C@@H](O)/C=C(\C)CC[C@@H]1[C@@]2(C)CCCC(C)(C)[C@@H]2[C@@H](O)C[C@@]1(C)O`: the result in the data set on J774.A1, with MCF7 and in the data set with HEK293 was inactive. Also, the Activity entry on Albumin is reported as “Not Active”.

`CC1=CC(=O)O[C@@H]1[C@@H](O)/C=C(\C)CC[C@@H]1[C@@]2(C)CCC[C@@](C)(C(=O)O)[C@@H]2[C@@H](O)C[C@@]1(C)O`: the result in the data set on J774.A1, in the data set on MCF7 and with HEK293 was inactive. At Tubulin--tyrosine ligase, this compound registered a Kd of 3000 nM. For the same compound, the Activity entry at Albumin was “Not Active”.

In the case of `C=C1C[C@H](O)[C@H]2[C@](C)(CO)CCC[C@]2(C)[C@H]1CC/C(C)=C/[C@H](O)[C@H]1OC(=O)C=C1C`, the result with J774.A1, with MCF7 and with HEK293 was inactive. Further, at Tubulin--tyrosine ligase, the Kd is 2000 nM. In addition, the Activity entry on Albumin is given as “Not Active”.

On to `CC1=CC(=O)OC1C/C=C(\C)CC[C@@H]1[C@@]2(C)CCC[C@@](C)(C(=O)O)[C@@H]2[C@@H](O)C[C@@]1(C)O` (some centres undefined), for which the outcome in the data set on J774.A1, in the data set on MCF7 and in the data set with HEK293 was inactive. This compound had a Kd on Tubulin--tyrosine ligase of 7 nM. Further, the Activity result on Albumin is “Not Active”.

Take `C=C(CC[C@@H]1[C@@]2(C)CCC[C@@](C)(CO)[C@@H]2[C@@H](O)C[C@@]1(C)O)[C@@H](O)[C@@H](O)C1OC(=O)C=C1C` (stereo in doubt; 23) [listing 2 of 2 here]: the outcome in the data set on J774.A1, with MCF7 and with HEK293 was inactive.

As for `CC1=CC(=O)O/C1=C\C=C(/C)CC[C@@H]1[C@@]2(C)CCC[C@@]3(C)C(=O)O[C@@H](C[C@@]1(C)O)[C@H]23`, the result in the data set on J774.A1, in the data set on MCF7 and with HEK293 was inactive. On Tubulin--tyrosine ligase, this compound displayed an equilibrium dissociation constant (Kd) of 150 nM. Also, at Albumin, the Activity result is on record as “Not Active”.

Turning to `CC1=CC(=O)O/C1=C\C=C(/C)CC[C@@H]1[C@@]2(C)CCC[C@@](C)(C(=O)O)[C@@H]2[C@@H](O)C[C@@]1(C)O`, the result with J774.A1, in the data set on MCF7 and with HEK293 was inactive. The compound further had a Kd on Tubulin--tyrosine ligase of 93 nM. Moreover, the Activity result on Albumin is listed as “Not Active”.

For the compound `CC1=CC(=O)O[C@@H]1[C@@H](O)/C=C(\C)CC[C@@H]1[C@@]2(C)CCC[C@@](C)(CO)[C@@H]2[C@@H](O)C[C@@]1(C)O`, the outcome in the data set with J774.A1, in the data set on MCF7 and in the data set on HEK293 was inactive. The Kd on Tubulin--tyrosine ligase is 4700 nM. In addition, the Activity entry on Albumin is recorded as “Not Active”.

As to `CC1=CC(=O)O/C1=C\C=C(/C)CC[C@@H]1[C@@]2(C)CCC[C@@](C)(CO)[C@@H]2[C@@H](O)C[C@@]1(C)O`, the outcome with J774.A1, in the data set with MCF7 and in the data set on HEK293 was inactive. This compound had a dissociation constant Kd on Tubulin--tyrosine ligase of 110 nM. Moreover, the Activity result at Albumin was “Not Active”.

As for `CC1=CC(=O)O[C@@H]1[C@@H](O)/C=C(\C)CC[C@@H]1[C@@]2(C)CCC[C@@]3(C)CO[C@@H](C[C@@]1(C)O)[C@@H]32`, the outcome in the data set on J774.A1, in the data set with MCF7 and in the data set with HEK293 was inactive. Moreover, the Activity entry at Albumin is on record as “Not Active”.
